Assay results: ChEMBL document CHEMBL1795313, “Synthesis and antimicrobial activities of hexahydroimidazo[1,5-a]pyridinium bromides with varying benzyl substituents” (Eur J Med Chem, 2011)

Columns and labels:
Proteus vulgaris = test: Antimicrobial activity against Proteus vulgaris ATCC 6897 after 18 hrs by microdilution method; format: functional
Method in brief: (§1)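 NCCLS M7-A4 broth microdilution. Two-fold series from 400 to 0.78 made in sterile distilled water. Overnight bacteria in double-strength Mueller-Hinton broth, adjusted to 10⁸ cfu/mL (McFarland 0.5). Incubated 37 °C, 18 h. MIC taken as the first well without turbidity. Medium-only and water-plus-medium controls.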

[1] = test system: Staphylococcus epidermidis; test: Antimicrobial activity against Staphylococcus epidermidis ATCC 12228 after 18 hrs by microdilution method; format: functional
Method in brief: (§2)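 Broth microdilution per NCCLS M7-A4. Stocks kept on nutrient agar at 4 °C. Overnight cultures in double-strength Mueller-Hinton broth, adjusted to 10⁸ cfu/mL against McFarland 0.5. Compounds serially diluted in sterile distilled water (400 down to 0.78). Incubated at 37 °C for 18 h. MIC taken as the first well without turbidity. Wells without organism and water/medium growth controls included.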

Salmonella typhimurium = test: Antimicrobial activity against Salmonella Typhimurium CCM 5445 after 18 hrs by microdilution method; format: functional, Salmonella enterica subsp. enterica serovar Typhimurium; method in brief: as §1
Pichia kudriavzevii = test: Antifungal activity against Candida krusei ATCC 6258 after 18 hrs by microdilution method; format: functional
Method in brief: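 NCCLS M27-A broth microdilution for yeast. Two-fold series from 400 to 0.78 made in sterile distilled water. Inoculum in double-strength yeast glucose broth, adjusted to 10⁸ cfu/mL (McFarland 0.5). Incubated 37 °C, 18 h. MIC taken as the first well without turbidity. Medium-only and water-plus-medium controls.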

Candida albicans = test: Antifungal activity against Candida albicans ATCC 10231 after 18 hrs by microdilution method; format: functional
Method in brief: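 Yeast broth microdilution per NCCLS M27-A. Stock kept on potato dextrose agar at 4 °C. Suspension in double-strength yeast glucose broth, adjusted to 10⁸ cfu/mL by McFarland 0.5. Water-based twofold series (400 down to 0.78) used. Incubated at 37 °C for 18 h. MIC is the lowest concentration with no visible turbidity.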

Escherichia coli = test: Antimicrobial activity against Escherichia coli ATCC 8739 after 18 hrs by microdilution method; format: functional; method in brief: as §2
Bacillus cereus = test: Antimicrobial activity against Bacillus cereus CCM 99 after 18 hrs by microdilution method; format: functional; method in brief: as §1
Micrococcus luteus = test: Antimicrobial activity against Micrococcus luteus ATCC 9341 after 18 hrs by microdilution method; format: functional; method in brief: as §1
Klebsiella pneumoniae = test: Antimicrobial activity against Klebsiella pneumoniae CCM 2318 after 18 hrs by microdilution method; format: functional; method in brief: as §1
[2] = Acute toxicity in po dosed Swiss albino mouse after 24 hrs; format: organism-based; conditions: in vivo
Method in brief: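 Mice dosed orally, 5 male and 5 female per group; limit test at 2000 mg/kg, plus classical LD50 test; toxic responses and deaths recorded over 24 h; LD50 derived from lethality.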

Staphylococcus aureus = test: Antimicrobial activity against Staphylococcus aureus 6538/P after 18 hrs by microdilution method; format: functional; method in brief: as §2
[3] = Salmonella enterica, CCM 5445, 18 h

Compound | MIC (Proteus vulgaris; ATCC 6897, 18 h) | MIC ([1]; ATCC 12228, 18 h) | MIC (Salmonella typhimurium; [3]) | MIC (Pichia kudriavzevii; ATCC 6258, 18 h) | MIC (Candida albicans; ATCC 10231, 18 h) | MIC (Escherichia coli; ATCC 8739, 18 h) | MIC (Bacillus cereus; CCM 99, 18 h) | MIC (Micrococcus luteus; ATCC 9341, 18 h) | MIC (Klebsiella pneumoniae; CCM 2318, 18 h) | LD50 at 24 h [2] | MIC (Staphylococcus aureus) | MIC (Proteus vulgaris) | MIC [1] | MIC (Salmonella typhimurium; Salmonella enterica subsp. enterica serovar Typhimurium) | MIC (Escherichia coli) | MIC (Bacillus cereus) | MIC (Micrococcus luteus) | MIC (Klebsiella pneumoniae) | MIC (Pichia kudriavzevii) | MIC (Candida albicans)
Cc1ccc(C[N+]2=CN3CCCCC3C2)cc1.[Br-] (centres undefined) | 6.25 µg/mL | 1.56 µg/mL | 50 µg/mL | 0.78 µg/mL | 3.12 µg/mL | 0.78 µg/mL | < 0.78 µg/mL | 6.25 µg/mL | 0.78 µg/mL | > 2000 mg/kg | 3.12 µg/mL |  |  |  |  |  |  |  |  | 
Cc1c(C)c(C)c(C[N+]2=CN3CCCCC3C2)c(C)c1C.[Br-] (centres undefined) | 6.25 µg/mL | 3.12 µg/mL | 12.5 µg/mL | 3.12 µg/mL | 50 µg/mL | 12.5 µg/mL | 12.5 µg/mL | 12.5 µg/mL | 50 µg/mL | 1110 mg/kg | 25 µg/mL |  |  |  |  |  |  |  |  | 
Clc1ccc(C[N+]2=CN3CCCCC3C2)c(Cl)c1.[Br-] (centres undefined) | 1.56 µg/mL | 0.78 µg/mL | 0.78 µg/mL | 0.78 µg/mL | 0.78 µg/mL | 3.12 µg/mL | 3.12 µg/mL | 0.78 µg/mL | 12.5 µg/mL | 1890 mg/kg | 0.78 µg/mL |  |  |  |  |  |  |  |  | 
C1=[N+](Cc2ccccc2)CC2CCCCN12.[Br-] (centres undefined) | > 400 µg/mL | 50 µg/mL | > 400 µg/mL | > 400 µg/mL | > 400 µg/mL | > 400 µg/mL | > 400 µg/mL | 3.12 µg/mL | > 400 µg/mL | 907 mg/kg | 100 µg/mL |  |  |  |  |  |  |  |  | 
Clc1ccc(C[N+]2=CN3CCCCC3C2)cc1.[Br-] (centres undefined) | 6.25 µg/mL | 0.78 µg/mL | 0.78 µg/mL | 0.78 µg/mL | 0.78 µg/mL | 3.12 µg/mL | 3.12 µg/mL | 0.78 µg/mL | 12.5 µg/mL | > 2000 mg/kg | 1.56 µg/mL |  |  |  |  |  |  |  |  | 
Cc1cc(C)c(CN2C=[N+](Cc3c(C)cc(C)cc3C)C3CCCCC32)c(C)c1.[Cl-] (centres undefined) |  | 1600 µg/mL |  |  | 1600 µg/mL | 1600 µg/mL |  |  |  |  | 100 µg/mL |  |  |  |  |  |  |  |  | 
FC(F)(F)c1ccc(C[N+]2=CN3CCCCC3C2)cc1.[Br-] (centres undefined) | 6.25 µg/mL | 0.78 µg/mL | 0.78 µg/mL | 0.78 µg/mL | 0.78 µg/mL | 0.78 µg/mL | 3.12 µg/mL | 0.78 µg/mL | 12.5 µg/mL | 824 mg/kg | 1.56 µg/mL |  |  |  |  |  |  |  |  | 
Cc1cc(C)c(C)c(C[N+]2=CN3CCCCC3C2)c1C.[Br-] (centres undefined) | 6.25 µg/mL | 6.25 µg/mL | 50 µg/mL | 6.25 µg/mL | 50 µg/mL | 50 µg/mL | 100 µg/mL | 12.5 µg/mL | 200 µg/mL | 1950 mg/kg | 50 µg/mL |  |  |  |  |  |  |  |  | 
N#Cc1ccc(C[N+]2=CN3CCCCC3C2)cc1.[Br-] (centres undefined) | 6.25 µg/mL | 1.56 µg/mL | 0.78 µg/mL | 0.78 µg/mL | 0.78 µg/mL | 0.78 µg/mL | 3.12 µg/mL | 0.78 µg/mL | 12.5 µg/mL | > 2000 mg/kg | 1.56 µg/mL |  |  |  |  |  |  |  |  | 
Cc1cc(C)c(C[n+]2cn(C)c3ccccc32)c(C)c1.[Cl-] |  | 1600 µg/mL |  |  | 1600 µg/mL | 1600 µg/mL |  |  |  |  | 1600 µg/mL |  |  |  |  |  |  |  |  | 
Cc1cc(C)c(C[N+]2=CN3CCCCC3C2)c(C)c1.[Br-] (centres undefined) | 50 µg/mL | 25 µg/mL | 100 µg/mL | 12.5 µg/mL | 50 µg/mL | 200 µg/mL | 200 µg/mL | 6.25 µg/mL | 200 µg/mL | 758 mg/kg | 50 µg/mL |  |  |  |  |  |  |  |  | 
GENTAMICIN |  |  |  |  |  |  |  |  |  |  | 3.12 µg/mL | 0.78 µg/mL | 1.56 µg/mL | 6.25 µg/mL | 3.12 µg/mL | 6.25 µg/mL | 1.56 µg/mL | 25 µg/mL |  | 
NYSTATIN |  |  |  |  |  |  |  |  |  |  |  |  |  |  |  |  |  |  | 3.12 µg/mL | 6.25 µg/mL
Fc1c(F)c(F)c(C[N+]2=CN3CCCCC3C2)c(F)c1F.[Br-] (centres undefined) | 12.5 µg/mL | 0.78 µg/mL | 25 µg/mL | 3.12 µg/mL | 12.5 µg/mL | 25 µg/mL | 6.25 µg/mL | 0.78 µg/mL | 12.5 µg/mL | 978 mg/kg | 3.12 µg/mL |  |  |  |  |  |  |  |  | 
CC(C)(C)c1ccc(C[N+]2=CN3CCCCC3C2)cc1.[Br-] (centres undefined) | 50 µg/mL | 100 µg/mL | 100 µg/mL | 50 µg/mL | 25 µg/mL | 200 µg/mL | 200 µg/mL | 12.5 µg/mL | 200 µg/mL | 838 mg/kg | 100 µg/mL |  |  |  |  |  |  |  |  | 
